The source of these data is ChEMBL document CHEMBL1148470, “Synthesis, SAR, crystal structure, and biological evaluation of benzoquinoliziniums as activators of wild-type and mutant cystic fibrosis transmembrane conductance regulator channels” (J Med Chem, 2004).

Assay [1] deals with T1, Cystic fibrosis transmembrane conductance regulator (Homo sapiens, UniProt P13569). Nature of the assay: Percent activation of wild type CFTR dependent efflux was determined by measuring the rate of iodide [125I]- efflux from transfected CHO cells. Type of assay: functional, cell-based. On the set-up: concentration or dose not given beside the values. The method, boiled down: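 CHO cells stably expressing wild-type CFTR (MEM, 7% FBS, 100 μM methotrexate), grown in 24-well plates. Loaded 30 min at 37 °C in efflux buffer (NaCl/KCl/MgCl2/glucose/HEPES, pH 7.4) with 1 μM KI and 125I; medium sampled every 1 min up to 11 min, drug after four baseline aliquots, compounds at 250 μM. Peak efflux rate expressed relative to 5 μM forskolin (=100%); mean ± SEM, n experiments.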
Target sequence in this assay (P13569 whole entry, looked up): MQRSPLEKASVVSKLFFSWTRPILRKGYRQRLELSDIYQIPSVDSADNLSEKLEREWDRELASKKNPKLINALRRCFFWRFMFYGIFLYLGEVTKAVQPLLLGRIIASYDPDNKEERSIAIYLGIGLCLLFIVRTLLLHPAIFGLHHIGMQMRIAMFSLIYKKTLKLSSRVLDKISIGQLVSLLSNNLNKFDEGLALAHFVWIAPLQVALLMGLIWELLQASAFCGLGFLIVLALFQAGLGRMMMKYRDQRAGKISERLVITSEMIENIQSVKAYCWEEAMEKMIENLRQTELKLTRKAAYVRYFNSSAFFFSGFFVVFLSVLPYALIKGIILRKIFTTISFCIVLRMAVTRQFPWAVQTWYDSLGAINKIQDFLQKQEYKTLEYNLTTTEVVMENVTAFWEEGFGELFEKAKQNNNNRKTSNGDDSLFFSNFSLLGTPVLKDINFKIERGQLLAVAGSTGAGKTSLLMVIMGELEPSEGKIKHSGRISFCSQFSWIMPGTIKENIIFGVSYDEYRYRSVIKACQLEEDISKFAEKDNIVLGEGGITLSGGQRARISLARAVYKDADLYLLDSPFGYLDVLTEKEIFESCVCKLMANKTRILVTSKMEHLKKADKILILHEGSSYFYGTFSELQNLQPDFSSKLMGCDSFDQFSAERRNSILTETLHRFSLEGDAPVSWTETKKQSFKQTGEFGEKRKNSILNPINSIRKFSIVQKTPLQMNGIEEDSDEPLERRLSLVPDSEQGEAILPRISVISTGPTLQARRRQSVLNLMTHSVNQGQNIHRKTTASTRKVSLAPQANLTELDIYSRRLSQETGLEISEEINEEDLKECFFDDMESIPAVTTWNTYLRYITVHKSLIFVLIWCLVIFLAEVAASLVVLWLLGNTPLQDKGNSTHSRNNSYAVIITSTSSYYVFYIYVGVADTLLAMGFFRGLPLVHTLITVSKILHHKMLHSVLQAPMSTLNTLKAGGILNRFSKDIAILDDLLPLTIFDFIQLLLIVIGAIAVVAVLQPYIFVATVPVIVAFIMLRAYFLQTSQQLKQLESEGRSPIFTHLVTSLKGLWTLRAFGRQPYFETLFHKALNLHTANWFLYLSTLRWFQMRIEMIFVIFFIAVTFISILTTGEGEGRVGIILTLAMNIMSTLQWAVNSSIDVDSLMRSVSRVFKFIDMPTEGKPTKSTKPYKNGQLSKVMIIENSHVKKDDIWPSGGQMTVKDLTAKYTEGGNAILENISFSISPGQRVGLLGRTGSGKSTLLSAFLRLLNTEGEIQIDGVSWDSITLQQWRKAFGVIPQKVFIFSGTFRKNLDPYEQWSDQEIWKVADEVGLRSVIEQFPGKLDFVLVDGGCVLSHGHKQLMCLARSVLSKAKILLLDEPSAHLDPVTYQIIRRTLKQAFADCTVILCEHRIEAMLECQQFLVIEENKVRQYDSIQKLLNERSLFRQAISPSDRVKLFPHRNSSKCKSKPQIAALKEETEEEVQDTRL

In assay [2] the target is Cystic fibrosis transmembrane conductance regulator (Homo sapiens, UniProt P13569, G551D). The assay can be described thus: Half-Maximal effective concentration of compound required to stimulate of G551D-CFTR activity in the presence of 10 uM Fsk. Type of assay: functional. The method, boiled down: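 G551D-CFTR stably expressed in CHO cells. The ¹²⁵I efflux assay was run on a robot: cells were loaded for 30 min at 37 °C in HEPES buffer pH 7.4 containing 1 μM KI and 1 μCi/mL ¹²⁵I, and efflux was sampled each minute for up to 11 min (4 baseline samples). Cells were exposed to 10 μM Fsk, then to increasing compound concentrations. EC50 came from %-of-maximal-effect curves, n = 6, mean ± SEM.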
Chain of Cystic fibrosis transmembrane conductance regulator (Homo sapiens, UniProt P13569, G551D) (P13569 whole entry G551D): as the sequence (P13569 whole entry, looked up) above, with G551D counted along it

For assay [3], the target named is T1, Cystic fibrosis transmembrane conductance regulator. Nature of the assay: Half-Maximal effective concentration of compound required to stimulate of wild type-CFTR activity in the presence of 1 uM Fsk.
Target sequence in this assay (P13569 whole entry): as the sequence (P13569 whole entry, looked up) above

Some results are limits rather than exact numbers.

As for `Nc1cc2cccc[n+]2c2cccc(Cl)c12`, the Activation in assay [1] is less than 5%.

Broadly, the EC50 is the concentration at which the effect is half-maximal. Take `CCCCc1c(O)c2c(Cl)cccc2[n+]2ccccc12`: in assay [1], the Activation amounted to 33%. Also, the figures for the EC50 in assay [2] and in assay [3] were 0.75 µM and 1.7 µM, respectively.

As for `Nc1cc2[n+](c3c(Cl)cccc13)CCc1c-2[nH]c2ccccc12`, in assay [1], the Activation stood at 46%.

As to `Oc1cc2cccc[n+]2c2ccc(F)cc12`, the Activation in assay [1] came out at 11%.

The molecule `Oc1c2c3c(ccc[n+]3c3cccc(F)c13)CC2` yielded an Activation in assay [1] of less than 5%.

In assay [1], `Nc1cc2[n+](c3cccc(Cl)c13)CCc1c-2[nH]c2ccccc12` showed an Activation of 30%.

On to `CCCCc1c(O)c2cccc(Cl)c2[n+]2ccccc12`, for which the Activation in assay [1] was found to be 45%. For the same molecule, the values for the EC50 in assay [2] and in assay [3] were 34 µM and 23.5 µM, respectively.

`Oc1cc2cccc[n+]2c2cccc(Cl)c12` showed an Activation in assay [1] of 20%. The EC50 in assay [2] was more than 200 µM; in assay [3], 146 µM.

`Nc1cc2[n+](c3ccc(Cl)cc13)CCc1c-2[nH]c2ccccc12` had an Activation in assay [1] of 6%.

Regarding `Nc1cc2cccc[n+]2c2c(Cl)cccc12`, in assay [1], the Activation was less than 5%.

In assay [1], `Oc1cc2cccc[n+]2c2c(Cl)cccc12` came in with an Activation of 24%. In addition, the EC50 in assay [2] was more than 200 µM; in assay [3], 141 µM.

As for `Oc1c(-c2ccccc2)c2cccc[n+]2c2c(Cl)cccc12`, the Activation in assay [1] amounted to 6%.

Molecule `CCOC(=O)c1c(O)c2ccc(F)cc2[n+]2ccccc12` gave an Activation in assay [1] of 6%.

The molecule `Oc1cc2cccc[n+]2c2cc(F)ccc12` came in with an Activation in assay [1] of 16%.

As to `CCOC(=O)c1c(O)c2cc(F)ccc2[n+]2ccccc12`, in assay [1], the Activation is less than 5%.

In turn, `Oc1cc2cccc[n+]2c2c(F)cccc12` had an Activation in assay [1] of less than 5%.

In assay [1], `CC(C)Cc1c(O)c2cccc(Cl)c2[n+]2ccccc12` had an Activation of 26%. The concentration for a half-maximal effect (EC50) is 32 µM in assay [2] and 26 µM in assay [3].

In turn, `CCCCCc1c(O)c2cccc(Cl)c2[n+]2ccccc12` registered an Activation in assay [1] of 38%. Also, the figures for the EC50 in assay [2] and in assay [3] were 20 µM and 21 µM, respectively.

In turn, `Oc1cc2cccc[n+]2c2cccc(F)c12` had an Activation in assay [1] of less than 5%.

Regarding `CCOC(=O)c1c(O)c2c(F)cccc2[n+]2ccccc12`, the Activation in assay [1] came to 8%.

Regarding `CCOC(=O)c1c(O)c2cccc(F)c2[n+]2ccccc12`, the Activation in assay [1] stood at 37%. Moreover, the 50% effective concentration (EC50) is 95 µM in assay [2] and 70.5 µM in assay [3].

Consider `Cc1c(O)c2cccc(Cl)c2[n+]2ccccc12`, for which the Activation in assay [1] worked out at 19%.

Turning to `Oc1cc2cccc[n+]2c2cc(Cl)ccc12`, in assay [1], the Activation is less than 5%.

For the molecule `Oc1cc2cccc[n+]2c2ccc(Cl)cc12`, the Activation in assay [1] amounted to 18%.

Take `CCCc1c(O)c2cccc(Cl)c2[n+]2ccccc12`: the Activation in assay [1] was determined as 32%. The values for the 50% effective concentration (EC50) in assay [2] and in assay [3] were 48 µM and 54.2 µM, respectively.

With `C=C[C@@]1(C)CC(=O)[C@]2(O)[C@@]3(C)[C@@H](O)CCC(C)(C)[C@@H]3[C@H](O)[C@H](OC(C)=O)[C@@]2(C)O1`, the Activation in assay [1] turned out to be 100%.
